Data published in ChEMBL document CHEMBL3091328, “Synthesis, DNA-binding abilities and anticancer activities of triazole-pyrrolo[2,1-c][1,4]benzodiazepines hybrid scaffolds” (Bioorg Med Chem Lett, 2013).
Calls of active or inactive are those of the source. No cut-off for these calls is given here.

Experiments:
A-375 [1] = assay: Cytotoxicity against human A375 cells assessed as cell survival at 1 to 5 uM after 12 hrs by MTT assay relative to control; format: functional, cell-based
Summary of the method: (§1)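 A375 cells seeded at 10,000 per well, attached overnight, then exposed in triplicate to 0, 1, 3 or 5 μM for 0, 12 or 24 h; viability by MTT absorbance versus untreated control; IC50 taken as mean of dose-response curves from three experiments.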

A-375 [2] = assay: Cell cycle arrest in human A375 cells assessed as accumulation at G1 phase after 24 hrs by propidium iodide staining-based flow cytometry (reference value: 65.3 +/- 0.1%); format: functional
A-375 [3] = assay: Downregulation of cyclin D1 mRNA expression in human A375 cells at 5 uM after 24 hrs by RT-PCR analysis; format: functional, cell-based
Summary of the method: (§2)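 A375 cells treated 24 h at 5 μM; p53, p21, p27 and cyclin D1 transcripts quantified by qPCR, normalised to β-actin in each sample, compared with control.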

A-375 [4] = assay: Cytotoxicity against human A375 cells assessed as cell survival after 12 to 24 hrs by MTT assay relative to control; format: functional, cell-based; summary of the method: as §1
A549 = assay: Cytotoxicity against human A549 cells assessed as cell survival at 5 uM after 24 hrs by MTT assay relative to control; format: functional; settings: A549, 24 h, read-out: Survival
Summary of the method: (§3)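 Cells exposed to agent at 5 µM for 24 h, then growth and viability measured by MTT assay. Survival given as percent of untreated control.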

A-375 [5] = assay: Cell cycle arrest in human A375 cells assessed as accumulation at G2/M phase after 24 hrs by propidium iodide staining-based flow cytometry (reference value: 15.2 +/- 0.6%); format: functional
A-375 [6] = assay: Induction of apoptosis in human A375 cells assessed as decrease in Bcl-XL protein level at 5 uM after 24 hrs by Western blotting analysis; format: functional, cell-based
Summary of the method: (§4)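 Lysates from A375 cells exposed 24 h to 5 μM, or to a range of concentrations, immunoblotted with specific antibodies against Bcl-2, Bcl-xL, Bax, Bad, caspase-3 and PARP; actin probed as loading control; three separate experiments.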

A-375 [7] = assay: Induction of apoptosis in human A375 cells at 5 uM after 24 hrs by AnnexinV-FITC/propidium iodide staining-based fluorimetric analysis (reference value: 2.6%); format: functional
A-375 [8] = assay: Induction of apoptosis in human A375 cells assessed as increase in Bad protein level at 5 uM after 24 hrs by Western blotting analysis; format: functional, cell-based; summary of the method: as §4
Ca9-22 = assay: Cytotoxicity against human Ca9-22 cells assessed as cell survival at 5 uM after 24 hrs by MTT assay relative to control; format: functional; settings: Ca9-22, 24 h, read-out: Survival; summary of the method: as §3
A-375 [9] = assay: Induction of apoptosis in human A375 cells assessed as increase in Bax protein level at 5 uM after 24 hrs by Western blotting analysis; format: functional, cell-based; summary of the method: as §4
A-375 [10] = assay: Cell cycle arrest in human A375 cells assessed as accumulation at S phase after 24 hrs by propidium iodide staining-based flow cytometry (reference value: 11.8 +/- 0.1%); format: functional
HEK-293T = assay: Cytotoxicity against human 293T cells assessed as cell survival at 5 uM after 24 hrs by MTT assay relative to control; format: functional; settings: read-out: Survival; summary of the method: as §3
A-375 [11] = assay: Induction of apoptosis in human A375 cells assessed as decrease in Bcl-2 protein level at 5 uM after 24 hrs by Western blotting analysis; format: functional, cell-based; summary of the method: as §4
[12] = Cytotoxicity against human RPMI7951 cells assessed as cell survival at 5 uM after 24 hrs by MTT assay relative to control; format: functional; settings: RPMI-7951, 24 h, read-out: Survival; summary of the method: as §3
B16 = assay: Cytotoxicity against mouse B16 cells assessed as cell survival at 5 uM after 24 hrs by MTT assay relative to control; format: functional; settings: B16, 24 h, read-out: Survival; summary of the method: as §3
A-375 [13] = assay: Upregulation of p27 mRNA expression in human A375 cells at 5 uM after 24 hrs by RT-PCR analysis; format: functional, cell-based; summary of the method: as §2
[14] = Cytotoxicity against human skin fibroblasts assessed as cell survival at 5 uM after 24 hrs by MTT assay relative to control; parameters: species or system Skin fibroblast; settings: read-out: Survival; summary of the method: as §3
A-375 [15] = assay: Cell cycle arrest in human A375 cells assessed as accumulation at sub-G1 phase after 24 hrs by propidium iodide staining-based flow cytometry (reference value: 7.7 +/- 0.1%); format: functional
A2058 = assay: Cytotoxicity against human A2058 cells assessed as cell survival at 5 uM after 24 hrs by MTT assay relative to control; format: functional; settings: A2058, 24 h, read-out: Survival; summary of the method: as §3
A-375 [16] = assay: Cytotoxicity against human A375 cells assessed as cell survival at 1 to 5 uM by MTT assay relative to control; format: functional, cell-based; settings: TDE = time-dependent effect; summary of the method: as §1
A-375 [17] = assay: Upregulation of p53 mRNA expression in human A375 cells at 5 uM after 24 hrs by RT-PCR analysis; format: functional, cell-based; summary of the method: as §2
A-375 [18] = assay: Cytotoxicity against human A375 cells assessed as cell survival at 5 uM after 24 hrs by MTT assay relative to control; format: functional; settings: A-375, 24 h, read-out: Survival; summary of the method: as §3
A-375 [19] = assay: Upregulation of p21 mRNA expression in human A375 cells at 5 uM after 24 hrs by RT-PCR analysis; format: functional, cell-based; summary of the method: as §2
A-375 [20] = assay: Induction of apoptosis in human A375 cells assessed as cleavage of PARP after 24 hrs by Western blotting analysis; format: functional, cell-based; summary of the method: as §4
A-375 [21] = assay: Induction of apoptosis in human A375 cells assessed as decrease in Bcl-XL protein level after 24 hrs by Western blotting analysis; format: functional, cell-based; summary of the method: as §4
A-375 [22] = assay: Induction of apoptosis in human A375 cells assessed as increase in Bax protein level after 24 hrs by Western blotting analysis; format: functional, cell-based; summary of the method: as §4
A-375 [23] = assay: Induction of apoptosis in human A375 cells assessed as increase in Bad protein level after 24 hrs by Western blotting analysis; format: functional, cell-based; summary of the method: as §4
Escherichia coli = assay: Binding affinity to Escherichia coli pBR322 DNA assessed as DNA unwinding at 10 to 1000 uM after 12 hrs by agarose gel electrophoresis
Summary of the method: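 Negatively supercoiled pBR322 plasmid (0.4 μg) incubated 12 h in TE buffer with increasing compound concentrations (0–1000 μM); samples run 2.5 h on 1% agarose gel; unwinding read as reduced mobility.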

A-375 [24] = assay: Induction of apoptosis in human A375 cells assessed as cleavage of caspase-3 after 24 hrs by Western blotting analysis; format: functional, cell-based; summary of the method: as §4
A-375 [25] = assay: Induction of apoptosis in human A375 cells assessed as decrease in Bcl-2 protein level after 24 hrs by Western blotting analysis; format: functional, cell-based; summary of the method: as §4

Row | SMILES | Activity (A-375 [1]) | Activity (A-375 [2]) [%] | Activity (A-375 [3]) | Activity (A-375 [4]) | viability at 5 µM (A549) [%] | Activity (A-375 [5]) [%] | Activity (A-375 [6]) | Activity (A-375 [7]) [%] | Activity (A-375 [8]) | viability at 5 µM (Ca9-22) [%] | Activity (A-375 [9]) | Activity (A-375 [10]) [%] | viability at 5 µM (HEK-293T) [%] | Activity (A-375 [11]) | viability at 5 µM [12] [%] | viability at 5 µM (B16) [%] | Activity (A-375 [13]) | viability at 24 h, 5 µM [14] [%] | Activity (A-375 [15]) [%] | viability at 5 µM (A2058) [%] | also measured
1 | COc1cccc(-c2cn(C/C=C\COc3cc4c(cc3OC)C(=O)N3CCC[C@H]3C=N4)nn2)c1 | inactive | 82.3 | Active | Dose-dependent effect | 100 | 3.3 | Active | 16.4 | Active | 50 | Active | 6.7 | 42.8 | Active | 65.3 | 74.2 | Active | 90.4 | 7.7 | 40.7 | Activity (A-375 [16]): tde; Activity (A-375 [17]): Active; viability at 5 µM (A-375 [18]): 48.4%; Activity (A-375 [19]): Active
2 | COc1cc2c(cc1OC/C=C\Cn1cc(-c3ccccc3)nn1)N=C[C@@H]1CCCN1C2=O | inactive | 83 | Active | Dose-dependent effect | 65.6 | 2.2 | Active | 23.1 | Active | 25.6 | Active | 5.9 | 74.1 | Active | 55.9 | 33.9 | Active | 87.7 | 8.9 | 45.7 | Activity (A-375 [20]): Dose-dependent effect; Activity (A-375 [21]): Dose-dependent effect; Activity (A-375 [22]): Dose-dependent effect; Activity (A-375 [23]): Dose-dependent effect; Activity (Escherichia coli): Active; Activity (A-375 [24]): Dose-dependent effect; Activity (A-375 [25]): Dose-dependent effect; Activity (A-375 [16]): tde; Activity (A-375 [17]): Active; viability at 5 µM (A-375 [18]): 22.4%; Activity (A-375 [19]): Active
3 | COc1ccc(-c2cn(C/C=C\COc3cc4c(cc3OC)C(=O)N3CCC[C@H]3C=N4)nn2)cc1 | inactive | 82.3 | Active | Dose-dependent effect | 98.2 | 3.4 | Active | 12.1 | Active | 55.5 | Active | 7.2 | 46.7 | Active | 66.4 | 62.8 | Active | 90.3 | 7.1 | 42 | Activity (A-375 [16]): tde; Activity (A-375 [17]): Active; viability at 5 µM (A-375 [18]): 38.7%; Activity (A-375 [19]): Active
4 | COc1cc2c(cc1OC/C=C\Cn1cc(-c3ccccc3OC)nn1)N=C[C@@H]1CCCN1C2=O | inactive | 81.9 | Active | Dose-dependent effect | 102 | 1.3 | Active | 11.1 | Active | 105 | Active | 5.1 | 51.1 | Active | 75.1 | 66.3 | Active | 84.7 | 11.7 | 63.1 | Activity (A-375 [16]): tde; Activity (A-375 [17]): Active; viability at 5 µM (A-375 [18]): 58.4%; Activity (A-375 [19]): Active
